In brackets after ≈: the same amount, converted by molar mass.
How the values were obtained:
Type in all cases: functional
Bacteroides fragilis [1] = experiment: In vitro antibacterial activity against the anaerobic Bacteroides fragilis (Strain UC no.6428)
Clostridium botulinum = experiment: In vitro antibacterial activity against the anaerobic Clostridium botulinum A(Strain UC no.6506)
Escherichia coli [2] = experiment: (§1) In vivo antibacterial activity against Escherichia coli(UC 311) infected mice after oral administration
Method in brief: (§2)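 Fresh drug solutions were given subcutaneously (0.2 mL) or by oral intubation (0.5 mL), per line. Dosing was immediately after infection, then daily for 4 consecutive days, with 3 further days of observation. CD50 was calculated by Spearman-Karber.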

Escherichia coli [3] = experiment: In vivo antibacterial activity against Escherichia coli(UC no 311) infected mice after sc administration; method in brief: as §2
Fusobacterium nucleatum [4] = experiment: In vitro antibacterial activity against the anaerobic Fusobacterium nucleatum (Strain UC no.6324)
Method in brief: (§3)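 Agar dilution with serial twofold drug dilutions in Schaedler broth mixed into molten Wilkens-Chalgren agar. Strains grown 48 h on Schaedler agar, suspended to 0.5 McFarland, and 0.001 mL spotted by replicator. All steps done anaerobically. Incubation 48 h at 37 °C. MIC is the least drug inhibiting growth; a faint film or fewer than three colonies scored negative.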

Fusobacterium nucleatum [5] = experiment: In vitro antibacterial activity against the anaerobic Fusobacterium nucleatum (Strain UC no.6516); method in brief: as §3
Pasteurella multocida [6] = experiment: (§4) In vivo antibacterial activity against Pasteurella multocida(UC 264) infected mice after oral administration; method in brief: as §2
Pasteurella multocida [7] = experiment: In vivo antibacterial activity against Pasteurella multocida(UC no 264) infected mice after sc administration; method in brief: as §2
Plasmodium berghei [8] = experiment: In vivo activity against Plasmodium berghei in mice (Mus musculus) on oral administration
Plasmodium berghei [9] = experiment: In vivo activity against Plasmodium berghei in mice (Mus musculus) after subcutaneous dose (95% confidence interval)
Proteus vulgaris = experiment: In vivo antibacterial activity against Proteus vulgaris(UC no 347) infected mice after sc administration; method in brief: as §2
Streptococcus pneumoniae [10] = experiment: In vivo antibacterial activity against Streptococcus pneumoniae III(UC 3213) infected mice after oral administration (value in parenthesis is 95% confidence interval); method in brief: as §2
Streptococcus pyogenes [11] = experiment: In vivo antibacterial activity against Streptococcus pyogenes (UC no 152) infected mice after sc administration (value in parenthesis is 95% confidence interval); method in brief: as §2
Streptococcus pneumoniae [12] = experiment: In vivo antibacterial activity against Streptococcus pneumoniae I (UC no 41) infected mice after sc administration (value in parenthesis is 95% confidence interval); method in brief: as §2
[13] = test system: Staphylococcus epidermidis; experiment: In vitro antibacterial activity against the aerobic Staphylococcus epidermidis (Strain UC no.3389)
Method in brief: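 Broth microdilution in brain/heart infusion broth with twofold drug dilutions. Inoculum was a standardized suspension giving 10⁵ viable cells/mL final. Plates were incubated 20 h at 37 °C. MIC (mcg/mL) = lowest concentration with no visible growth.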

Bacteroides fragilis [14] = experiment: In vivo antibacterial activity against Bacteroides fragilis(UC no 6428) infected mice after sc administration
Streptococcus pyogenes [15] = experiment: In vivo antibacterial activity against Streptococcus pyogenes(UC 152) infected mice after oral administration (value in parenthesis is 95% confidence interval); method in brief: as §2
Mus musculus [16] = experiment: as §1; method in brief: as §2
Mus musculus [17] = experiment: In vivo antibacterial activity against Bacteroides fragilis (UC no 6428) infected mice after sc administration
Mus musculus [18] = experiment: In vivo antibacterial activity against Staphylococcus aureus (UC no 76) infected mice after sc administration; method in brief: as §2
Mus musculus [19] = experiment: In vivo antibacterial activity against Staphylococcus aureus(UC 76) infected mice after oral administration; method in brief: as §2
Mus musculus [20] = experiment: as §4; method in brief: as §2

Which MIC (Bacteroides fragilis [1]) does the source give for `CC[C@@H]1CCN[C@H](C(=O)N[C@@H]([C@H]2O[C@H](SC)[C@H](O)[C@@H](O)[C@H]2O)[C@H](C)Cl)C1` [PIRLIMYCIN] here?
The MIC was 0.25 µg/mL (≈ 0.608 µM).

And the MIC (Clostridium botulinum)?
Its MIC is under 0.03 µg/mL.

What about the CD50 (Escherichia coli [2]) of the same compound?
The CD50 was over 400 mg/kg.

What about the CD50 (Escherichia coli [3]) of the same compound?
Its CD50 is over 160 mg/kg.

What about the MIC (Fusobacterium nucleatum [4]) of the same compound?
Its MIC is 0.06 µg/mL (≈ 0.146 µM).

And the MIC (Fusobacterium nucleatum [5])?
The MIC was 0.12 µg/mL (≈ 0.292 µM).

What about the CD50 (Pasteurella multocida [6]) of the same compound?
Its CD50 is 400 mg/kg.

What about the CD50 (Pasteurella multocida [7]) of the same compound?
The CD50 was over 160 mg/kg.

And the CD50 (Plasmodium berghei [8])?
The CD50 was over 50 mg/kg.

And the CD50 (Plasmodium berghei [9])?
The CD50 was 16 mg/kg.

And the CD50 (Proteus vulgaris)?
The CD50 was over 160 mg/kg.

What about the CD50 (Streptococcus pneumoniae [10]) of the same compound?
Its CD50 is 17.7 mg/kg.

And the CD50 (Streptococcus pyogenes [11])?
The CD50 was 0.25 mg/kg.

What about the CD50 (Streptococcus pneumoniae [12]) of the same compound?
Its CD50 is 1.7 mg/kg.

And the MIC [13]?
The MIC was 0.2 µg/mL (≈ 0.487 µM).

And the CD50 (Bacteroides fragilis [14])?
The CD50 was under 6.25 mg/kg.

And the CD50 (Streptococcus pyogenes [15])?
Its CD50 is 2.9 mg/kg.

How did the CD50 (Mus musculus [16]) turn out when `CCC[C@@H]1C[C@@H](C(=O)N[C@@H]([C@H]2O[C@H](SC)[C@H](O)[C@@H](O)[C@H]2O)[C@H](C)Cl)N(C)C1` [CLINDAMYCIN] was run?
Its CD50 is over 400 mg/kg.

What about the CD50 (Mus musculus [17]) of the same compound?
Its CD50 is 14.4 mg/kg.

And the CD50 (Mus musculus [18])?
The CD50 was 5.7 mg/kg.

What about the CD50 (Mus musculus [19]) of the same compound?
Its CD50 is 12.3 mg/kg.

And the CD50 (Mus musculus [20])?
The CD50 was over 400 mg/kg.
